Bioassay records (PubChem BioAssay)
Rows were chosen to be rich in hits. Some 2.5% of all compounds tested hit in one or more screens of this group.
E-sel inducer = E-selectin induction in HUVECs, primary screen, imaging, HUVEC, immunofluorescence imaging, single point; P16581; normalized: neutral wells 0, TNF-alpha wells 100; activation, % at 7.58 µM; 260,000 compounds, 0.37% hits;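 active means mean E-selectin-positive cell signal at least 10% of the positive control, reached in at least 60% of replicates, without over 20% cell loss; inconclusive means no rule given, readout overlaps actives, possibly toxicity-flagged; inactive means the rest, including those meeting only one limit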
Target sequence (P16581 whole entry, looked up): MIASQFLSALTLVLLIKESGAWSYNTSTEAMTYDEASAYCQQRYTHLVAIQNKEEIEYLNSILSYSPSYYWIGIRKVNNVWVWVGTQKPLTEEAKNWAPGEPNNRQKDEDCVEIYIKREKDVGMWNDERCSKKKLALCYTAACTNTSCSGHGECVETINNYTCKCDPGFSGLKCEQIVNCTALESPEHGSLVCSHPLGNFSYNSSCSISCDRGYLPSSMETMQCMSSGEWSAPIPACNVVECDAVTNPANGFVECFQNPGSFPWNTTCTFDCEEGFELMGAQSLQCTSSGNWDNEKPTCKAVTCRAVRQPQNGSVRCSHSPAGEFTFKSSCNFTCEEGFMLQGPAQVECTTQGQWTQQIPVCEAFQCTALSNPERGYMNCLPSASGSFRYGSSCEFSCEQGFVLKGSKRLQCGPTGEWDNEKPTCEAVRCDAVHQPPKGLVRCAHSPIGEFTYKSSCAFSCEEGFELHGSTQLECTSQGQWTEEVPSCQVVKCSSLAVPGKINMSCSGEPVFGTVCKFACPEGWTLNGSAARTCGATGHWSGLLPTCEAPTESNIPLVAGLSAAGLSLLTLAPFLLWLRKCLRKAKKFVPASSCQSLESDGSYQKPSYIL
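Read-out: % PE-positive cells | Test system: HUVEC | Doses: One compound dose added by pin transfer | Buffer or medium: EGM-2 over gelatin coat | Signal: Immunofluorescence imaging | Benchmarks: TNF-alpha, DMSO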
PglD inh = C. jejuni PglD acetyltransferase inhibitors, primary screen, biochemical, DTNB colorimetric, single point; UDP-N-acetylbacillosamine N-acetyltransferase PglD (Campylobacter jejuni); purified PglD enzyme, DTNB colorimetric CoA detection; inhibition, % at 12.5 µM; 360,000 compounds, 0.098% hits; in the data active means inhibition above about 16%, passing the limit was not always enough; inconclusive means no clear call, values can overlap the other calls
ERAP1 HTS inh = human ERAP1 aminopeptidase inhibitors, primary screen, biochemical, single point, plate reader. Endoplasmic reticulum aminopeptidase 1 (Homo sapiens), Q9NZ08. recombinant ERAP1, Leu-AMC fluorescence, 60 min. inhibition, % at 10.7 µM. 340,000 compounds, 0.15% hits;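 active means mean replicate inhibition of at least 30%, or all replicates individually reaching that 30% level; inactive means mean below 30% and not every replicate reaching it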;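 further: 0% = neutral control wells and 100% = L-leucinethiol positive control wells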
SIRT5 inh = SIRT5 desuccinylase inhibitors, primary screen, biochemical, fluorescence imaging, single point, set 5; inhibition, % at 15 µM; NAD-dependent protein deacylase sirtuin-5, mitochondrial (Homo sapiens), Q9NXA8; 330,000 compounds, 1.1% hits; Purified SirT5, succinyl-peptide AMC, trypsin-coupled fluorescence; in the data active means inhibition above about 15%; inconclusive means no clear call, values can overlap the other calls
DENV2 CPE rescue = inhibitors of DENV2 cytopathic effect, primary screen, cell-based, plate reader, single concentration | CPE inhibition, % at 9.99 µM | 350,000 compounds, 1.7% hits | DENV2-infected cells, cytopathic effect rescue; in the data active means CPE inhibition above about 20%, passing the limit was not always enough; inconclusive means no clear call, values can overlap the other calls; tested in BHK-21 cells;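 further: 0% = median of neutral control wells and 100% = median of positive control wells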
Starred values were filed as active, the others as inactive.

How did CC(CNC(=O)CCc1ccccc1)NC(=O)CCc1ccccc1 (stereo unspecified) do in these assays?
E-sel inducer: -1; PglD inh: -2; ERAP1 HTS inh: 2; SIRT5 inh: -13; DENV2 CPE rescue: 4

Results for O=C(Nc1ccc2c(c1)OCO2)N[C@H]1CC[C@@H](CCNC(=O)C2CCC2)O[C@@H]1CO ?
E-sel inducer: -1; PglD inh: -1; ERAP1 HTS inh: 0; SIRT5 inh: 9; DENV2 CPE rescue: 8

How did O=C(C[C@H]1CC[C@@H](NS(=O)(=O)c2ccccc2)[C@@H](CO)O1)NCc1ccncn1 do in these assays?
E-sel inducer: 0; PglD inh: 4; ERAP1 HTS inh: 0; SIRT5 inh: 21*; DENV2 CPE rescue: 10

How did COc1ccccc1-c1ccc([C@@H]2[C@H](CO)N(C(C)=O)C23CN(C(C)=O)C3)cc1 do in these assays?
E-sel inducer: 0; ERAP1 HTS inh: -2; SIRT5 inh: -1; DENV2 CPE rescue: 28*

What do the screens show for `O=C(N/N=C/c1ccccn1)c1cc(-c2ccc(Cl)s2)[nH]n1`?
E-sel inducer: 0; PglD inh: 6; ERAP1 HTS inh: 1; SIRT5 inh: -2; DENV2 CPE rescue: 7

How did O=C(O)C1Nc2c(Cl)cc(Cl)c(Cl)c2C2C=CCC12 (stereo unspecified) do in these assays?
PglD inh: 8; ERAP1 HTS inh: 4; SIRT5 inh: 22*; DENV2 CPE rescue: 5

Results for Cc1ccccc1C(=O)NC(=S)NCCC1=CCCCC1 ?
ERAP1 HTS inh: -9; SIRT5 inh: 35*; DENV2 CPE rescue: -5

How did COc1ccc(CN(C)C[C@H]2OCCCC[C@H](C)Oc3ccc(NS(=O)(=O)c4cccs4)cc3C(=O)N([C@H](C)CO)C[C@H]2C)cc1 do in these assays?
E-sel inducer: 0; PglD inh: 1; ERAP1 HTS inh: -1; SIRT5 inh: 7; DENV2 CPE rescue: 52*

How did CC1(NC(=O)c2cc(Cl)nc3ccccc23)CCS(=O)(=O)C1 (stereo unspecified) do in these assays?
PglD inh: 4; ERAP1 HTS inh: 3; SIRT5 inh: -3; DENV2 CPE rescue: 54*

Results for Cc1ccc2c(CC(=O)NNC(=O)c3ccccc3O)coc2c1 ?
E-sel inducer: 0; PglD inh: -5; ERAP1 HTS inh: -4; SIRT5 inh: 5; DENV2 CPE rescue: -11

What do the screens show for `CCOC(=O)Nc1ccc(OCc2nnc3c4ccccc4c(C)nn23)cc1`?
ERAP1 HTS inh: 13; SIRT5 inh: -2; DENV2 CPE rescue: -4

Results for CN(C1CCCC1)C1CCN(C(=O)CNC(=O)/C=C/c2cccc(C(F)(F)F)c2)CC1 ?
E-sel inducer: 39*; PglD inh: 2; ERAP1 HTS inh: 5; SIRT5 inh: -2; DENV2 CPE rescue: -16

Results for CC[n+]1c(C)sc2cc(OC)ccc21 ?
ERAP1 HTS inh: 30*; SIRT5 inh: -5; DENV2 CPE rescue: -3

How did O=C(NC1CCCC1)N1CCCCN2[C@H](C1)[C@@H](c1ccc(/C=C/c3ccccc3)cc1)[C@@H]2CO do in these assays?
E-sel inducer: -1; PglD inh: 7; ERAP1 HTS inh: 3; SIRT5 inh: 16*; DENV2 CPE rescue: -24

Results for O=C(c1cccs1)N1CCN(c2nc3ccc([N+](=O)[O-])cc3s2)CC1 ?
E-sel inducer: -1; ERAP1 HTS inh: -3; SIRT5 inh: -1; DENV2 CPE rescue: 11

Results for Cc1ccc(S(=O)(=O)N(C)C[C@H]2OCCCC[C@H](C)Oc3ccc(NS(=O)(=O)c4ccccc4)cc3C(=O)N([C@@H](C)CO)C[C@@H]2C)cc1 ?
E-sel inducer: 0; PglD inh: 2; ERAP1 HTS inh: 3; SIRT5 inh: 19*; DENV2 CPE rescue: -5

Results for C[C@H](CO)N1C[C@H](C)[C@H](CN(C)Cc2ccc(C(=O)Nc3ccccc3N)cc2)Oc2ccc(NC(=O)Cn3cnnn3)cc2CC1=O ?
E-sel inducer: -2; ERAP1 HTS inh: 0; DENV2 CPE rescue: 55*

What do the screens show for `COc1ccc(OCC(=O)N2CCc3ccccc3C2)cc1`?
PglD inh: -1; ERAP1 HTS inh: -1; SIRT5 inh: 6; DENV2 CPE rescue: 4

Results for COc1ccc(C#Cc2ccc([C@@H]3[C@@H](CO)N4CCCCN(C(=O)c5ccncc5)C[C@H]34)cc2)cc1 ?
E-sel inducer: 0; PglD inh: 5; ERAP1 HTS inh: -2; SIRT5 inh: -1; DENV2 CPE rescue: 28*

How did CCC(=O)N(C)C[C@@H]1Oc2ncc(C#C[C@@H](C)O)cc2C(=O)N([C@H](C)CO)C[C@H]1C do in these assays?
E-sel inducer: 0; PglD inh: 7; ERAP1 HTS inh: 1; SIRT5 inh: -3; DENV2 CPE rescue: 11

Results for CC1CC(OCC(O)CN2CCOCC2)CC(C)(C)C1 (stereo unspecified) ?
E-sel inducer: 1; PglD inh: 4; ERAP1 HTS inh: -1; DENV2 CPE rescue: -3

What do the screens show for `C[C@H]1CN([C@@H](C)CO)C(=O)c2cc(C#CCc3ccccc3)cnc2O[C@@H]1CN(C)C(=O)C1CCC1`?
E-sel inducer: 0; ERAP1 HTS inh: -3; SIRT5 inh: 8; DENV2 CPE rescue: 11

What do the screens show for `C[C@@H]1CN([C@@H](C)CO)C(=O)c2cccc(NC(=O)c3ccc(-c4nccs4)cc3)c2O[C@H]1CN(C)C`?
E-sel inducer: 15; PglD inh: 3; ERAP1 HTS inh: -2; SIRT5 inh: -2; DENV2 CPE rescue: 73*

How did O=C1CC(N2CCN(c3ccccc3)CC2)C(=O)N1c1cccc(Br)c1 (stereo unspecified) do in these assays?
PglD inh: 0; ERAP1 HTS inh: 1; SIRT5 inh: -3; DENV2 CPE rescue: 3

How did CC(O)(c1ccc(F)c(F)c1)c1nc(-c2cccc(F)c2)cs1 (stereo unspecified) do in these assays?
E-sel inducer: 0; PglD inh: 2; ERAP1 HTS inh: -1; DENV2 CPE rescue: 9

How did C[C@H]1CN([C@@H](C)CO)C(=O)c2cccc(NC(=O)c3ccc(-c4nccs4)cc3)c2O[C@H]1CN(C)Cc1ccc(C(F)(F)F)cc1 do in these assays?
E-sel inducer: -2; PglD inh: 6; ERAP1 HTS inh: 0; SIRT5 inh: 17*; DENV2 CPE rescue: 0

Results for Cc1cc2ccccn2c1C(=S)NC(=O)c1ccccc1 ?
PglD inh: 0; ERAP1 HTS inh: 10; SIRT5 inh: 0; DENV2 CPE rescue: -4

Results for CCS(=O)(=O)c1ccc2c(c1)N(S(=O)(=O)c1ccc(C)cc1)CC(C(=O)O)O2 (stereo unspecified) ?
E-sel inducer: 0; PglD inh: 4; ERAP1 HTS inh: 3; SIRT5 inh: 1; DENV2 CPE rescue: 3
